Test results as given in ChEMBL document CHEMBL4118027, “Preussilides A-F, Bicyclic Polyketides from the Endophytic Fungus Preussia similis with Antiproliferative Activity” (J Nat Prod, 2017).
pIC50: −log10 of the molar value. Values after ≈ are worked out from the molar mass of the structure shown. Active and inactive are the calls of the source. No cut-off for these calls is given here.

Tests used:
Sclerotinia sclerotiorum [1] = assay: Antifungal activity against Sclerotinia sclerotiorum DSM 1946 at 20 ug/disk after 5 days by disk diffusion assay; assay type: functional, organism-based
Summary of the method: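 Disk diffusion on YMG medium seeded with a mycelial suspension of the non-sporulating fungus; paper disks loaded with test material; inhibition zone diameter in mm read after 5 days.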

Aspergillus fumigatus = assay: Antifungal activity against Aspergillus fumigatus DSM 819 by serial dilution method; assay type: functional
Micrococcus luteus = assay: Antibacterial activity against Micrococcus luteus DSM 1790 by serial dilution method; assay type: functional, organism-based
L929 [2] = assay: Induction of nuclear fragmentation in mouse L929 cells at cytotoxic IC50 by DAPI staining based microscopic method; assay type: functional, cell-based
[3] = test system: Mycolicibacterium smegmatis; assay: Antibacterial activity against Mycobacterium smegmatis ATCC 700084 by serial dilution method; assay type: functional, organism-based
Setaria italica = assay: Phytotoxicity against Setaria italica assessed as inhibition of seedling germination at 100 ug/disk; assay type: functional, organism-based
Escherichia coli = assay: Antibacterial activity against Escherichia coli DSM 498 by serial dilution method; assay type: functional, organism-based
Bacillus subtilis = assay: Antibacterial activity against Bacillus subtilis DSM 10 by serial dilution method; assay type: functional, organism-based
[4] = test system: Chromobacterium violaceum; assay: Antibacterial activity against Chromobacterium violaceum DSM 30191 by serial dilution method; assay type: functional, organism-based
Wickerhamomyces anomalus = assay: Antifungal activity against Pichia anomala DSM 6766 by serial dilution method; assay type: functional, organism-based
[5] = test system: Schizosaccharomyces pombe; assay: Antifungal activity against Schizosaccharomyces pombe DSM 70572 by serial dilution method; assay type: functional, organism-based
KB 3-1 = assay: Cytotoxicity against human KB3-1 cells assessed as reduction in cell viability after 5 days by MTT assay; assay type: functional, cell-based; conditions: KB 3-1, 120 h
Summary of the method: (§1)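 MTT viability assay run over 5 days on a panel of eight lines (L929, KB3.1, A431, A549, SKOV-3, PC-3, MCF-7, U2OS). IC50 values were derived.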

L929 [6] = assay: Cytotoxicity against mouse L929 cells assessed as reduction in cell viability after 5 days by MTT assay; assay type: functional, cell-based; conditions: L929, 120 h; summary of the method: as §1
Staphylococcus aureus = assay: Antibacterial activity against Staphylococcus aureus DSM 346 by serial dilution method; assay type: functional, organism-based
PC-3 = assay: Cytotoxicity against human PC3 cells assessed as reduction in cell viability after 5 days by MTT assay; assay type: functional, cell-based; conditions: PC-3, 120 h; summary of the method: as §1
Yamadazyma tenuis = assay: Antifungal activity against Candida tenuis MUCL 29892 by serial dilution method; assay type: functional, organism-based
A549 = assay: Cytotoxicity against human A549 cells assessed as reduction in cell viability after 5 days by MTT assay; assay type: functional, cell-based; conditions: A549, 120 h; summary of the method: as §1
MCF7 = assay: Cytotoxicity against human MCF7 cells assessed as reduction in cell viability after 5 days by MTT assay; assay type: functional, cell-based; conditions: MCF7, 120 h; summary of the method: as §1
Caenorhabditis elegans = assay: Nematicidal activity against Caenorhabditis elegans up to 100 ug/ml; assay type: functional, organism-based
U2OS [7] = assay: Cytotoxicity against human U2OS cells assessed as reduction in cell viability after 5 days by MTT assay; assay type: functional, cell-based; conditions: 120 h; summary of the method: as §1
A-431 = assay: Cytotoxicity against human A431 cells assessed as reduction in cell viability after 5 days by MTT assay; assay type: functional, cell-based; conditions: A-431, 120 h; summary of the method: as §1
Rhodotorula glutinis = assay: Antifungal activity against Rhodotorula glutinis DSM 10134 by serial dilution method; assay type: functional, organism-based
Mucor hiemalis = assay: Antifungal activity against Mucor hiemalis DSM 2656 by serial dilution method; assay type: functional, organism-based
Lepidium sativum = assay: Phytotoxicity against Lepidium sativum assessed as inhibition of seedling germination at 100 ug/disk; assay type: functional, organism-based
Pseudomonas aeruginosa = assay: Antibacterial activity against Pseudomonas aeruginosa PA14 by serial dilution method; assay type: functional, organism-based
SK-OV-3 = assay: Cytotoxicity against human SKOV3 cells assessed as reduction in cell viability after 5 days by MTT assay; assay type: functional, cell-based; conditions: SK-OV-3, 120 h; summary of the method: as §1
Candida albicans = assay: Antifungal activity against Candida albicans DSM 1665 by serial dilution method; assay type: functional, organism-based
Mucor plumbeus = assay: Antifungal activity against Mucor plumbeus MUCL 49355 by serial dilution method; assay type: functional
U2OS [8] = assay: Induction of morphological changes in human U2OS cells at 0.5 ug/ml after 24 hrs by DAPI staining based immunofluorescence microscopic method
U2OS [9] = assay: Cell cycle arrest in human U2OS cells assessed as accumulation at sub-G1 phase at 5 to 10 ug/ml after 18 hrs by propidium iodide staining based flow cytometry; assay type: functional
Summary of the method: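 U2OS were seeded at 7 × 10^5/well in six-well plates and exposed to 5 or 10 μg/mL for 18 h after spreading, with untreated and DMSO mock controls. Cells were trypsinized, fixed in 2% PFA/PBS, then in ice-cold methanol 30 min. Staining: anti-tubulin/anti-lamin antibodies plus RNase A and propidium iodide. Flow cytometry assigned G1, S, G2-M and sub-G1 by DNA content.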

U2OS [10] = assay: Induction of morphological changes in human U2OS cells assessed as multipolar and duplicated spindle formation at 0.5 ug/ml after 24 hrs by DAPI staining based immunofluorescence microscopic method; assay type: functional, cell-based
Summary of the method: (§2)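 U2OS in DMEM (4.5 g/L glucose, 10% FBS), 37 °C, 7% CO2, seeded 3 × 10^4/well on fibronectin-coated coverslips and adhered 16 h. Treated 24 h at 0.25, 0.5, 2.5, 5 or 10 μg/mL (diluted from 1 mg/mL DMSO stock), DMSO control. Fixed in 4% PFA/PBS 20 min; anti-α-tubulin (DM1A), phalloidin-Alexa 488 and DNA stain; immunofluorescence imaging.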

U2OS [11] = assay: Induction of morphological changes in human U2OS cells assessed as aberrantly sized cells with abnormal small nuclei formation at 0.5 ug/ml after 24 hrs by DAPI staining based immunofluorescence microscopic method; assay type: functional, cell-based; summary of the method: as §2
Sclerotinia sclerotiorum [12] = assay: Antifungal activity against Sclerotinia sclerotiorum DSM 1946 at 100 ug/disk after 5 days by disk diffusion assay; assay type: functional; conditions: DSM 1946, 120 h, read-out: IZ
Summary of the method: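 Disk diffusion on YMG medium seeded with a mycelial suspension of the non-sporulating test fungus. Paper disks carried […] compound. Nystatin at 20 μg/disk was the positive control. Inhibition zone diameter (mm) was read after 5 days.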

U2OS [13] = assay: Induction of apoptosis in human U2OS cells assessed as caspase-3/7 cleavage at 250 nM after 16 hrs by caspase-3/7 green reagent based flow cytometry (reference value: 8.04%); assay type: functional

Row | Molecule | Activity (Micrococcus luteus) | Activity (L929 [2]) | Activity [3] | Activity (Setaria italica) | Activity (Escherichia coli) | Activity (Bacillus subtilis) | Activity [4] | Activity (Wickerhamomyces anomalus) | Activity [5] | pIC50 (KB 3-1) | pIC50 (L929 [6]) | Activity (Staphylococcus aureus) | pIC50 (PC-3) | Activity (Yamadazyma tenuis) | pIC50 (A549) | pIC50 (MCF7) | Activity (Caenorhabditis elegans) | pIC50 (U2OS [7]) | pIC50 (A-431) | pIC50 (SK-OV-3) | other results
1 | NYSTATIN | – | – | – | – | – | – | – | – | – | – | – | – | – | – | – | – | – | – | – | – | inhibition zone (IZ) (Sclerotinia sclerotiorum [1]): 32 mm
2 | C[C@@H]1C[C@@H]([C@H](O)CC2CC(=O)NC(=O)C2)C(=O)[C@@H](C)C1 [CYCLOHEXIMIDE] | – | – | – | – | – | – | – | – | – | – | – | – | – | – | – | – | – | – | – | – | MIC (Aspergillus fumigatus): 33.3 µg/mL (≈ 118 µM)
3 | COC(=O)/C=C/C(C)=C/C(C)=C/[C@H]1C(C[C@H](C)O)=C(C)C=C2C[C@@H](C)C(=O)[C@@H](C)[C@@H]21 | inactive | Active | inactive | inactive | inactive | inactive | inactive | inactive | inactive | 4.64 | 4.10 | inactive | 4.39 | inactive | 4.39 | 4.25 | inactive | < 2.62 | 4.25 | 4.54 | Activity (Rhodotorula glutinis): inactive; Activity (Mucor hiemalis): inactive; Activity (Lepidium sativum): inactive; Activity (Pseudomonas aeruginosa): inactive; Activity (Candida albicans): inactive
4 | CC(=O)CC1=C(C)C=C2C[C@@H](C)C(=O)[C@@H](C)[C@@H]2[C@H]1/C=C(C)/C=C(C)\C=C\C(=O)O | inactive | Active | inactive | inactive | inactive | inactive | inactive | inactive | inactive | 4.76 | 4.61 | inactive | 4.34 | inactive | 4.32 | 4.81 | inactive | < 2.60 | 4.75 | 4.69 | Activity (Rhodotorula glutinis): inactive; Activity (Mucor hiemalis): inactive; Activity (Lepidium sativum): inactive; Activity (Pseudomonas aeruginosa): inactive; Activity (Candida albicans): inactive
5 | CC1=C(C[C@H](C)O)[C@H](/C=C(C)/C=C(C)/C=C/C(=O)O)[C@@H]2C(=C1)C[C@@H](C)C(=O)[C@H]2C | inactive | Active | inactive | inactive | inactive | inactive | inactive | inactive | inactive | 5.22 | 5.19 | inactive | 4.32 | inactive | 4.22 | 4.61 | inactive | 5.15 | 4.69 | 4.65 | MIC (Mucor plumbeus): 150 µg/mL (≈ 376 µM); Activity (U2OS [8]): Active; Activity (U2OS [9]): Active; Activity (U2OS [10]): Active; Activity (U2OS [11]): Active; Activity (Rhodotorula glutinis): inactive; Activity (Mucor hiemalis): inactive; zone of inhibition at 100 µg/disc (Sclerotinia sclerotiorum [12]): 28 mm; MIC (Aspergillus fumigatus): 35.5 µg/mL (≈ 89.1 µM); Activity (Lepidium sativum): inactive; Activity (Pseudomonas aeruginosa): inactive; Activity (Candida albicans): inactive
6 | C/C(=C\c1csc(C)n1)[C@@H]1C[C@@H]2O[C@]2(C)CCC[C@H](C)[C@H](O)[C@@H](C)C(=O)C(C)(C)[C@@H](O)CC(=O)O1 [PATUPILONE] | – | – | – | – | – | – | – | – | – | 10.21 | 8.77 | – | 9.60 | – | 9.82 | 9.82 | – | 9.98 | 10.14 | 10.63 | –
7 | CC(=O)CC1=C(C)C=C2C[C@@H](C)[C@@H](O)[C@@H](C)[C@@H]2[C@H]1/C=C(C)/C=C(C)/C=C/C(=O)O | inactive | Active | inactive | inactive | inactive | inactive | inactive | inactive | inactive | 4.95 | 4.76 | inactive | 4.22 | inactive | 4.15 | 4.66 | inactive | < 2.60 | 4.45 | 4.49 | Activity (Rhodotorula glutinis): inactive; Activity (Mucor hiemalis): inactive; Activity (Lepidium sativum): inactive; Activity (Pseudomonas aeruginosa): inactive; Activity (Candida albicans): inactive
8 | CN[C@@H]1C[C@H]2O[C@@](C)([C@@H]1OC)n1c3ccccc3c3c4c(c5c6ccccc6n2c5c31)C(=O)NC4 [STAUROSPORINE] | – | – | – | – | – | – | – | – | – | – | – | – | – | – | – | – | – | – | – | – | Activity (U2OS [13]): 22.6%
9 | COC(=O)/C=C/C(C)=C/C(C)=C/[C@H]1C(CC(C)=O)=C(C)C=C2C[C@@H](C)C(=O)[C@@H](C)[C@@H]21 | inactive | Active | inactive | inactive | inactive | inactive | inactive | inactive | inactive | 4.29 | 4.27 | inactive | < 2.61 | inactive | < 2.61 | < 2.61 | inactive | 4.65 | < 2.61 | < 2.61 | Activity (Rhodotorula glutinis): inactive; Activity (Mucor hiemalis): inactive; Activity (Lepidium sativum): inactive; Activity (Pseudomonas aeruginosa): inactive; Activity (Candida albicans): inactive
